High-throughput results as filed in PubChem.
OX1R antag-1 – blocks the human orexin 1 receptor; actives 0.43% (n = 330,000); inhibition, % at 5 µM; AID 434989; CHO/OX1R cells, Fluo-8 calcium fluorescence, orexin A;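 active = inhibition above its plate's threshold, mean inhibition of all tested compounds on the plate plus 3 SD, cut at about 37% in these data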;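 also: 0% = orexin A challenge wells and 100% = SB-334867-A antagonist wells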
OX1R antag-2 – antagonists of human orexin 1 receptor (OX1R). O43613. OX1R-expressing cells, FRET antagonist read-out. inhibition, % at 6.6 µM. actives 1.8% (n = 330,000); in the data active = inhibition mostly above about 38%, no sharp cut-off; inactive = mostly below about 40%;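 also: 0% = agonist challenge alone and 100% = reference antagonist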
GPR7 antag – human neuropeptides B/W receptor 1 antagonism | actives 1.1% (n = 290,000) | inhibition, % at 4.4 µM | AID 1861 | GPR7-expressing cells, fluorescence antagonist assay; in the data active = inhibition above about 16%, passing the limit was not always enough;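 also: cells stimulated with the agonist NPW; 0% = agonist with vehicle and 100% = vehicle without agonist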
Target sequence (P48145 whole entry, looked up): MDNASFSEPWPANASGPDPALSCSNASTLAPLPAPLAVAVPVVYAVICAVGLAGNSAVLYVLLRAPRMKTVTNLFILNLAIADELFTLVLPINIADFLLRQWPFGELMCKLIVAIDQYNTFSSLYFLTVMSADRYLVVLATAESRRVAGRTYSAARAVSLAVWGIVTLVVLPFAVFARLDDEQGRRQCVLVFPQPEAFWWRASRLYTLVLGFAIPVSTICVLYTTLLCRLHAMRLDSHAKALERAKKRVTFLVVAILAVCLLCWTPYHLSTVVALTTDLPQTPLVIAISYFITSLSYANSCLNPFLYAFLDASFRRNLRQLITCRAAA
TAAR1 antagonist – human TAAR1 antagonism; CHO RD-HGA16 TAAR1, Fluo-8 calcium fluorescence, antagonist; inhibition, % at 3 µM; actives 1.5% (n = 360,000); AID 624466;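 active = inhibition above a per-plate cutoff, the mean inhibition of test compounds on that plate plus 3 SD, cut at about 49% in these data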;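 also: 0% = DMSO plus EC80 beta-PEA response and 100% = DMSO alone without agonist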
Target sequence (Q96RJ0 whole entry, looked up): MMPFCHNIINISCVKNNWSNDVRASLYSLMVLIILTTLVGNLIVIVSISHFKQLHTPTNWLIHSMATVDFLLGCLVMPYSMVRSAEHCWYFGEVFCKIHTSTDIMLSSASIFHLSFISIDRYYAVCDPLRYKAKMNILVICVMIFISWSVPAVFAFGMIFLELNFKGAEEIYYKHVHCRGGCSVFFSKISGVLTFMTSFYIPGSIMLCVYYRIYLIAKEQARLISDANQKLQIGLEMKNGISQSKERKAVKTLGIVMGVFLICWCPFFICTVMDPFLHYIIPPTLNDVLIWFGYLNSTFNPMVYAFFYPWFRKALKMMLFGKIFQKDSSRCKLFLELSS
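test system = CHO RD-HGA16 cells bearing hTAAR1 | replication = singlicate | controls = DMSO-only wells and EC80 β-PEA-stimulated wells | reagent = EC80 β-phenethylamine stimulus | read-out basis = percent inhibition of PEA-evoked calcium signal, max/basal emission ratio | schedule = seeding 17-24 h prior, 75-min 37 °C, 30-min RT dye loading | signal = kinetic Fluo-8 calcium fluorescence measurement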
CHO parental Ca – counter-screen: ATP calcium response change in parental CHO cells. AID 463079. parental CHO-K1, ATP-induced calcium, Fluo-8 fluorescence. actives 0.63% (n = 330,000). inhibition, % at 5.6 µM;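 active = inhibition above that plate's mean sample inhibition plus 3 SD, cut at about 26% in these data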;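 also: 0% = ATP-challenged DMSO wells and 100% = DMSO wells without ATP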
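Assay system: untransfected parental CHO cell line. Also added: ATP agonist challenge. Dosing: one dose, 5.6 µM nominal. Measured by: Fluo-8 fluorescence. Read-out: % inhibition. Benchmarks: ATP wells versus no-ATP DMSO wells. Repeats: no replicates.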
TAAR1 agonist – agonists of human TAAR1 | Q96RJ0 | CHO RD-HGA16 TAAR1, Fluo-8 calcium fluorescence; vehicle wells 0%, saturating PEA agonist 100% | activation, % at 3 µM | actives 0.99% (n = 360,000);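 active = activation above the mean activation of all test compounds in the run plus 3 SD, cut at about 38% in these data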
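Signal – calcium-sensitive Fluo-8 signal, excitation 470-495, emission 515-575 nm · System – RD-HGA16 (CHO) cells co-expressing Gα16 and hTAAR1 · Incubation – 17-24 h seeding, 75 min 37 °C dye, 30 min RT · Compound dosing – 3 µM single concentration · Repeats – no replicates (n 1)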
* = called active by the depositor; x = not tested or not shown. A selection: hits, their analogues and other compounds. The true share with any hit is near 4.5%.

SMILES	OX1R antag-1	OX1R antag-2	GPR7 antag	TAAR1 antagonist	CHO parental Ca	TAAR1 agonist
CCOCCCNC1=C(Cl)C(=O)c2ccccc2C1=O	-7.8	71.4*	-9.6	-8.0	-7.2	14.0
COc1cccc(-c2cccc(-c3nc(C(=O)NCCCN4CCOCC4)cc4c3[C@H](CCO)N(S(=O)C(C)(C)C)C4)c2)c1 (some centres undefined)	x	x	x	52.0*	x	21.2
Cc1cc(/C=C2/SC(=S)N(c3cccc(Cl)c3)C2=O)c(C)n1-c1cccnc1	53.0*	71.4*	-2.8	23.8	45.6*	17.5
CC(C)c1cccc(-c2csc(C(C)(O)c3cccc(F)c3)n2)c1 (centres undefined)	x	x	x	19.7	x	-0.5
CCOC(=O)c1c(CSc2ccc(CC)cc2)oc2ccc(O)c(CN(C)C)c12	35.5	-10.9	27.6	13.9	67.1*	29.1
C[C@@H]1CN([C@@H](C)CO)C(=O)CCCn2nncc2CO[C@@H]1CN(C)C(=O)C1CCCCC1	x	x	x	-3.4	x	4.7
O=C(COC(=O)c1cc([N+](=O)[O-])ccc1N1CCOCC1)Nc1ccc(Cl)cc1	-13.9	52.4*	-0.2	14.5	-0.9	1.8
CCCc1cc(=O)oc2cc(OCC(=O)NCCCn3ccnc3)c(Cl)cc12	-8.7	0.3	-3.6	-18.9	-13.6	1.6
Cc1ccc(NC(=O)COc2ccccc2C(N)=O)cc1S(=O)(=O)N1CCCCCC1	53.0*	22.6	x	37.2	27.9	15.0
CCOC(=O)c1ccc(NC(=S)N2CCCC(C(=O)OCC)C2)cc1 (centres undefined)	-27.5	22.6	-14.9	37.3	-20.5	35.6
O=C(CN1C(=O)C2CC=CCC2C1=O)Nc1nc(-c2ccc(F)cc2)cs1 (centres undefined)	0.2	11.3	x	51.1*	-12.1	28.2
CN(C)Cc1c(C(C)(C)O)[nH]c2ccc(C(F)(F)F)cc12	-10.0	7.2	x	-6.3	-2.1	7.9
COc1cc(/C=C2\SC(=N)N(c3ccc4c(c3)OCO4)C2=O)cc(OC)c1O	-8.6	50.9*	-6.5	17.9	-1.4	8.8
COc1cc(OC)cc(-c2nnc(SCc3c(F)cccc3Cl)o2)c1	-18.4	33.3	11.4	29.6	37.6*	2.4
Cc1ccc(NC(=O)COc2ccc(N(C)C(=O)C(C)(C)C)cc2)cc1S(=O)(=O)N1CCCCC1	72.8*	19.8	x	51.9*	77.9*	10.2
COC(=O)c1ccc(C2/C(=C(/O)c3ccc(OC)cc3)C(=O)C(=O)N2Cc2ccco2)cc1 (centres undefined)	-36.1	14.4	-12.3	1.6	-15.6	6.0
c1ccc(CNc2nc(NCc3ccccc3)c3sccc3n2)cc1	x	x	x	104.3*	x	73.5*
c1ccc(COc2cccc(-c3cc4nc(NCCOc5ccccc5)ccn4n3)c2)cc1	x	x	x	14.5	x	0.0
O=C1/C(=C\c2c(NCCOCCO)nc3ccccn3c2=O)SC(=S)N1Cc1ccco1	36.9	-6.0	5.5	61.7*	34.4*	40.8*
CC(=O)Nc1ccc(S(=O)(=O)NC2=C(N3CCN(C)CC3)C(=O)c3ccccc3C2=O)cc1	-7.2	68.4*	-2.8	-11.5	-8.2	1.6
CC(C)CN(C(=O)CN(C)C(=O)Cc1c(F)cccc1Cl)c1c(N)n(CC(C)C)c(=O)[nH]c1=O	x	x	x	7.4	x	0.8
O=C(N/N=C/c1cc([N+](=O)[O-])ccc1Cl)c1cnccn1	-15.3	71.5*	7.0	-16.7	-10.9	0.8
O=C(N/N=C/c1ccccn1)c1ccc(NC(=O)c2cccc([N+](=O)[O-])c2)cc1	-10.9	31.3	-4.6	-1.4	-5.5	3.3
COc1cccc2c1O/C(=N\O)C(C(=O)Nc1ccc(C)cc1)C2 (centres undefined)	-13.6	6.5	21.9	-2.1	1.6	-1.6
O=C(Nc1ccc2c(c1)CCO2)Nc1nnc([C@H]2C[C@H](O)[C@@H](CO)O2)s1	x	x	x	0.9	x	5.2
SMILES	OX1R antag-1	OX1R antag-2	GPR7 antag	TAAR1 antagonist	CHO parental Ca	TAAR1 agonist
COc1cccc(-c2nc(CN3CCN(C(=O)c4ccco4)CC3)c(C)o2)c1OC	x	x	x	-13.7	x	0.6
O=C(NCC(c1ccco1)N1CCc2ccccc2C1)c1ccccc1Br (centres undefined)	1.4	9.5	x	6.7	-14.4	34.8
O=C(CC(c1ccccc1)c1ccccc1)Nc1ccc(O)cc1	-13.5	12.6	-18.1	-1.3	-13.2	1.7
CC(C)N1CCc2c(sc(NC(=O)c3ccc([N+](=O)[O-])o3)c2C(N)=O)C1	-8.6	92.8*	1.1	-11.7	-11.1	-0.7
Cc1ccsc1C(=O)N1CCCC(C)(C(=O)NS(=O)(=O)C2CC2)C1 (centres undefined)	x	x	x	-20.0	x	2.0
CC(Sc1nnc(-c2cccnc2)n1C)C(=O)N1CCOCC1 (centres undefined)	-1.6	9.2	x	-7.2	-11.0	0.7
Cc1ccc(S(=O)(=O)N2CC(O)CC2C(=O)OCC(=O)Nc2ccc([N+](=O)[O-])cc2C(F)(F)F)cc1C (centres undefined)	-27.0	12.2	x	7.4	-21.7	1.1
COc1ccc(-c2nc3ccc(Br)cn3c2Cc2cccc(Cl)c2)cc1OC	x	x	x	-7.2	x	4.0
N#C/C(=C\c1ccc(N2CCCCC2)o1)C(N)=O	0.9	41.6*	-16.5	12.7	-3.9	22.9
O=C(N[C@H](C(=O)N1CCC[C@H]1C(=O)NC1CCCC1)C1CCCCC1)c1ccc(Cl)c(Cl)c1	x	x	x	-16.2	x	-2.8
CCCN1C(=O)CC(c2ccc(OC)c(OC)c2)C1=O (centres undefined)	x	x	x	-14.5	x	3.9
O=C(Nc1ccccc1)c1nc[nH]c1C(=O)NCCCCNC(=O)c1[nH]cnc1C(=O)Nc1ccccc1	0.8	6.3	x	57.1*	-9.1	20.6
COC(=O)C1=C(C)N(C)C(=NCc2ccc(C(F)(F)F)cc2)NC1c1cccc(F)c1 (centres undefined)	x	x	x	14.2	x	21.4
O=C(CN1CCCCC1)Nc1cc(S(=O)(=O)N2CCOCC2)ccc1N1CCCC1	-14.5	-5.1	x	-5.9	-1.7	7.2
O=C1NC(=O)C(=Cc2ccccc2[N+](=O)[O-])S1	x	x	x	23.7	x	1.3
C=C(CN(C)C)C(=O)c1ccc2c(c1)OCO2	x	x	x	-10.6	x	0.4
COC(=O)C1=C(C)N(Cc2ccccc2)C(=NCCc2c[nH]c3ccccc23)N[C@H]1c1cccc(C(F)(F)F)c1	67.4*	3.7	x	x	37.7	x
COC(=O)c1ccsc1NS(C)(=O)=O	x	x	x	-3.6	x	1.6
O=C(CN(c1cccc([N+](=O)[O-])c1)S(=O)(=O)c1ccccc1)NCc1ccccc1	-16.9	34.7	1.9	11.7	-19.6	11.1
COc1ccc(OC)c(NC(=O)CSc2ncnc3c2cnn3-c2ccccc2Cl)c1	51.8*	44.6	1.6	x	52.8*	x
COc1ccc(CCNC(=O)CSc2ccc3ccccc3c2)cc1OC	-3.3	63.7*	-7.1	6.1	-25.1	0.1
COc1ccccc1S(=O)(=O)N(C)C[C@H]1OCc2cnnn2CCCC(=O)N([C@H](C)CO)C[C@H]1C	x	x	x	-20.9	x	3.6
O=S(=O)(NCc1csc(-c2cccnc2)n1)c1ccc(Br)cc1	-10.7	38.4*	8.0	-27.8	-20.3	1.4
